Assay outcomes (PubChem BioAssay)
Compounds with a hit are over-represented: about 3.4% of the library has one in this group of screens.
MEKK3 PB1 HTS: modulators (inhibitors or enhancers) of MEK5 binding to human MEKK3 PB1 domain; 1.4% of 290,000 active; binding response (% of control), % at 10 µM; Q99759; bead-based flow cytometry, Alexa488-MEK5 binding to MEKK3; actives lie on both sides; 0 = blocked by unlabeled MEK5, 100 = vehicle;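 active = binding response more than 3 SD above or below the average of its plate-row segment, actives on both sides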;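 note: Alexa488 bead fluorescence after subtracting the streptavidin-only scavenger bead signal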
Target sequence (Q99759 whole entry, looked up, the tested form may be a part): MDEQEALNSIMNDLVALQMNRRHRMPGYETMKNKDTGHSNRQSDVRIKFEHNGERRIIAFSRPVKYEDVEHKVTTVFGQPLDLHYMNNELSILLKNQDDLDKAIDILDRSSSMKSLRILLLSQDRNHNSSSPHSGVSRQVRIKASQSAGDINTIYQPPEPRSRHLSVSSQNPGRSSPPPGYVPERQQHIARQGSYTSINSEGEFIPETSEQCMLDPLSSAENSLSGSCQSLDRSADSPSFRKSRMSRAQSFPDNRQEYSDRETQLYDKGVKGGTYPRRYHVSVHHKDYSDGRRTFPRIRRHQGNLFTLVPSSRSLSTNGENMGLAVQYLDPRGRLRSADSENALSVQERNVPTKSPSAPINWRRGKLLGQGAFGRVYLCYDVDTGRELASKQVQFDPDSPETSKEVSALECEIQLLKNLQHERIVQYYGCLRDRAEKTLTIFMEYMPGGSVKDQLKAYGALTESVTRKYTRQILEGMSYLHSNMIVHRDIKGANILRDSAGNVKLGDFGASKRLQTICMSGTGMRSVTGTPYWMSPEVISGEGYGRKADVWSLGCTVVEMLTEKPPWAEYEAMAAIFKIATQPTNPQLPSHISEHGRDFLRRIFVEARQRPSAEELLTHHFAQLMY
MEKK2mut PB1 HTS: signal of MEK5 binding to mutant human MEKK2 PB1 domain; percent response, % at 10 µM; bead flow cytometry, Alexa488-MEK5 binding to MEKK2 mutant; 0.35% of 290,000 active; in the data active = percent response above about 24%, passing the limit was not always enough
MEKK2 WT-MEK5: raises or lowers MEK5 binding to wildtype human MEKK2 PB1 domain | Q9Y2U5 | bead flow cytometry, Alexa488-MEK5 binding to MEKK2 WT; actives lie on both sides | binding response (% of control), % at 10 µM | 1.1% of 290,000 active; in the data active = binding response below about 67% or above about 130%
IMP-1 inh: inhibitors of Pseudomonas aeruginosa IMP-1 metallo-beta-lactamase; purified IMP-1, nitrocefin hydrolysis, epi-absorbance fluorescence; 0.45% of 290,000 active; inhibition, % at 5.6 µM;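 active = inhibition above the mean plus 3 SD of all compounds in the same screening run, cut at about 4.5% in these data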
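Material – recombinant IMP-1 enzyme, purified · Amount – IMP-1 0.2 nM before substrate addition · Medium – HEPES buffer pH 7.1 with ZnSO4 and Brij 35 · Timing – 25 °C, 15 min preincubation, 25 min reaction · Measured by – plate fluorescence quenching by hydrolysis product, ex 480/em 530 nm · Read-out – percent enzyme inhibition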
VIM-2 inh: inhibitors of Pseudomonas aeruginosa VIM-2 metallo-beta-lactamase | purified VIM-2, nitrocefin hydrolysis, epi-absorbance fluorescence | inhibition, % at 5.6 µM | 0.89% of 290,000 active | AID 1527;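 active = inhibition above the mean of all tested compounds plus 3 SD, cutoff set per screening run, cut at about 7.5% in these data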;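 note: red hydrolysis product quenches plate fluorescence so inhibitors raise well fluorescence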
MEKK2wt confirm: raises or lowers MEK5 binding to wildtype human MEKK2, retest; binding response (% of control), % at 10 µM; bead flow cytometry, Alexa488-MEK5 binding to MEKK2 WT; actives lie on both sides; 2.4% of 5,900 active; AID 1892; shares compounds with MEKK3 PB1 HTS; in the data active = binding response below about 16% or above about 210%; inactive = in between
MEKK2mut confirm: signal of MEK5 binding to mutant human MEKK2, retest; shares compounds with MEKK3 PB1 HTS; bead flow cytometry, Alexa488-MEK5 binding to MEKK2 mutant; percent response, % at 10 µM; 2% of 5,900 active; AID 1893; in the data active = percent response mostly above about 71%, no sharp cut-off; inactive = mostly below about 38%;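 note: higher means compound restores mutant binding toward wildtype level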
MEKK3 confirm: confirmation of inhibitors of MEK5 binding to human MEKK3 | AID 1894 | 1.8% of 5,900 active | bead flow cytometry, Alexa488-MEK5 binding to MEKK3; active compounds read low | shares compounds with MEKK3 PB1 HTS | binding response (% of control), % at 10 µM;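 active = binding response below 72% of control, or above a set upper limit, though filed actives all read lower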;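 note: lower values mean stronger disruption of MEK5 binding to MEKK3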
Numbers stand for hits; i = inactive; nt = no result given; [ ] = another dose, or the depositor's remark.

SMILES	MEKK3 PB1 HTS	MEKK2mut PB1 HTS	MEKK2 WT-MEK5	IMP-1 inh	VIM-2 inh	MEKK2wt confirm	MEKK2mut confirm	MEKK3 confirm
OC(CNCc1ccc(Cl)cc1)(c1ccccc1)c1ccc(F)cc1 (stereo not drawn)	i	i	i	i	i	nt	nt	nt
CCc1ccc(C2CC(c3ccccc3)Nc3nc(N)nn32)cc1 (stereo not drawn)	i	i	i	i	i	nt	nt	nt
Cc1nn(Cc2ccc(Cl)cc2)c(C)c1NC(=O)CSc1n[nH]c(C)c1[N+](=O)[O-]	142.0	i	i	i	i	i	i	i
O=C(CCc1ccccc1)NNC(=S)Nc1ccc(F)cc1	70[inhibitor]	i	i	i	i	i	i	i
COC(=O)c1cccc(S(=O)(=O)N2CCC(n3nnc4cc(F)ccc43)CC2)c1	i	i	i	i	i	nt	nt	nt
CCOC(=O)COc1ccc(/C=C2/C(=O)NN(c3ccc(F)cc3)C2=O)cc1OC	i	i	167	i	i	i	i	i
CN(C)CCN(C(=O)c1ccc(S(=O)(=O)N2CCCC2)cc1)c1nc2ccc(Br)cc2s1	i	i	138	i	i	i	i	i
COc1ccc(N(C(=O)c2ccco2)C(C(=O)NC2CCCC2)c2cccs2)cc1OC (stereo not drawn)	i	i	i	i	i	nt	nt	nt
Cc1ccc(S(=O)(=O)NC(C)C(c2cccs2)N2CCN(C)CC2)cc1 (stereo not drawn)	i	i	i	i	i	nt	nt	nt
COC(=O)C1=C(CS(=O)(=O)c2ccc(Cl)cc2)NC(=O)NC1c1ccc(O)cc1 (stereo not drawn)	i	i	i	i	i	nt	nt	nt
CC(=O)c1ccccc1OCC(O)Cn1ccnc1 (stereo not drawn)	i	i	i	i	i	nt	nt	nt
CCOC(=O)c1c(N)sc(N)c1C(=O)OCC	i	i	i	i	i	nt	nt	nt
Cc1ccc(C)c(Cn2ncc3ccccc32)c1	i	i	i	i	i	nt	nt	nt
Cc1oc2c(C)c3oc(=O)c(CC(=O)N[C@@H](CCCNC(N)=O)C(=O)O)c(C)c3cc2c1C	i	i	i	i	i	nt	nt	nt
CCOC(=O)c1ccc(-c2ccc(/C=N/NC(=O)CN(c3ccccc3Cl)S(C)(=O)=O)o2)cc1	141.0	i	i	i	i	i	i	i
Cc1ccc(NC(=O)CNC(=O)c2ccc(C)o2)cc1	29[inhibitor]	i	46[inhibitor]	i	i	i	i	i
Cc1onc(-c2ccccc2Cl)c1C(=O)NCCn1c(C)cc2ccccc21	71[inhibitor]	i	nt	i	i	i	i	i
CN(C)CCCN(C(=O)CCc1ccccc1)c1nc2ccc(Cl)cc2s1	i	i	164.0	i	i	i	i	i
CN(Cc1ccccc1)CC(O)COc1ccc(CNCCCOc2cccnc2)cc1 (stereo not drawn)	i	i	139.0	i	i	i	i	i
COc1ccc(OC)c(NC(=O)c2cc3ccccc3cc2OC)c1	i	28.0	i	i	i	i	i	i
Cc1c(N2CCCC2)cc2c(c1N)C(C)(C)CC2(C)C	i	i	i	i	i	nt	nt	nt
CCN(CC)c1ccc2cc(C(N)=O)c(=N)oc2c1	i	i	i	i	i	nt	nt	nt
COc1ccc([N+](=O)[O-])cc1NC(=O)CSc1nncn1-c1ccccc1	i	55	i	i	i	i	i	i
COc1cc(/C=N/NC(=O)CCc2c(C)n[nH]c2C)ccc1O	123.0	i	i	i	i	i	i	i
CCCCCCCCCCn1c2c(c(=N)c3c1CCC3)CCC2	i	i	140	i	i	i	i	i
SMILES	MEKK3 PB1 HTS	MEKK2mut PB1 HTS	MEKK2 WT-MEK5	IMP-1 inh	VIM-2 inh	MEKK2wt confirm	MEKK2mut confirm	MEKK3 confirm
CCOCCCNC(=O)c1cc(-c2ccc(Br)s2)nc2ccccc12	i	i	i	i	i	nt	nt	nt
CC12CC(NC(=O)N1c1cccc(C(=O)Nc3ncn[nH]3)c1)c1ccccc1O2 (stereo not drawn)	i	i	i	i	i	nt	nt	nt
Cc1ccc(C2=NN(CC(=O)NCc3cccnc3)C(=O)CC2)cc1	140	i	i	i	i	i	i	i
COc1ccc(C(=O)NCc2ccc(C(=O)O)o2)cc1	i	i	i	i	i	nt	nt	nt
CCC(=O)c1ccc(OCc2ccc(C#N)cc2)cc1	i	i	i	i	i	nt	nt	nt
CC(=O)NCCn1c(C)cc2ccccc21	i	i	i	nt	nt	nt	nt	nt
Cc1nnc(SCc2ccccc2)n(N)c1=O	69[inhibitor]	i	i	i	i	i	i	i
CCN(CC)c1c2c(c(C#N)c3nc4ccccc4n13)CCC2	69.0[inhibitor]	i	i	i	i	i	i	i
Cc1cccc(C(=O)N[C@H](C(=O)Nc2nc3ccccc3[nH]2)C(C)C)c1	132	i	i	i	i	i	i	i
O=C(Cn1c(-c2cscn2)nc2ccccc21)Nc1ccc2ccccc2c1	i	i	i	i	i	nt	nt	nt
COc1ccc(C2CC2C(C)=O)cc1 (stereo not drawn)	134.0	i	i	i	i	i	i	i
COc1ccc(Cl)cc1NC(=O)CNc1ccccc1CN(C)C1CCCCC1	i	i	154.0	i	i	i	i	i
COc1cc(OC)c(C2=NOC(C(=O)Nc3c(C)nn(CC(=O)N4CCCC4)c3C)C2)cc1Cl (stereo not drawn)	i	i	i	i	i	nt	nt	nt
O=C(CCCC(=O)NC1CCCC1)NC1CCCC1	i	i	i	i	i	nt	nt	nt
O=S(=O)(NCCOc1ccc(F)cc1)c1ccc2c(c1)OCCO2	2.0[inhibitor]	i	2.0[inhibitor]	i	i	i	i	i
COc1cccc(C(=O)COC(=O)C2CC(=O)N(c3ccc(Oc4ccccc4OC)cc3)C2)c1 (stereo not drawn)	i	i	i	i	i	nt	nt	nt
CCOc1ccccc1NC(=O)CCS(=O)(=O)c1ccc(Br)cc1	81[inhibitor]	i	i	18	i	i	i	i
COC(CSc1ncnc2c1oc1nc3c(cc12)COC(C)(C)C3)OC	i	i	i	i	i	nt	nt	nt
CC(C)(C)c1ccc(C(=O)NCc2cccnc2)cc1	i	i	i	i	i	nt	nt	nt
CCOC(=O)c1sc(NC(=O)c2ccc(S(=O)(=O)N3CCCCC3)cc2)nc1-c1ccccc1	135.0	i	i	i	i	i	i	i
CCN(CC)C(C(=O)Nc1ccc(C(C)C)cc1)c1ccc2c(c1)OCO2 (stereo not drawn)	i	i	134.0	i	i	i	i	i
O=C(/C=C/c1ccc2c(c1)OCO2)Nc1cc(S(=O)(=O)N2CCOCC2)ccc1N1CCOCC1	i	i	i	i	i	nt	nt	nt
CCn1c(SCC(=O)N/N=C/c2cccs2)nc2ccccc21	144.0	i	i	i	i	i	i	i
O=c1cc(O)c2sc3nc(-c4ccccc4)cc(C(F)(F)F)c3c2[nH]1	8.0[inhibitor]	i	i	i	i	i	i	i
